Measurements of several laboratories.
Protocols differ between the studies behind these lines.
Target: Serine/threonine-protein kinase TAO3 (TAOK3, Homo sapiens, UniProt Q9H2K8)
One construct used (Q9H2K8 1-898): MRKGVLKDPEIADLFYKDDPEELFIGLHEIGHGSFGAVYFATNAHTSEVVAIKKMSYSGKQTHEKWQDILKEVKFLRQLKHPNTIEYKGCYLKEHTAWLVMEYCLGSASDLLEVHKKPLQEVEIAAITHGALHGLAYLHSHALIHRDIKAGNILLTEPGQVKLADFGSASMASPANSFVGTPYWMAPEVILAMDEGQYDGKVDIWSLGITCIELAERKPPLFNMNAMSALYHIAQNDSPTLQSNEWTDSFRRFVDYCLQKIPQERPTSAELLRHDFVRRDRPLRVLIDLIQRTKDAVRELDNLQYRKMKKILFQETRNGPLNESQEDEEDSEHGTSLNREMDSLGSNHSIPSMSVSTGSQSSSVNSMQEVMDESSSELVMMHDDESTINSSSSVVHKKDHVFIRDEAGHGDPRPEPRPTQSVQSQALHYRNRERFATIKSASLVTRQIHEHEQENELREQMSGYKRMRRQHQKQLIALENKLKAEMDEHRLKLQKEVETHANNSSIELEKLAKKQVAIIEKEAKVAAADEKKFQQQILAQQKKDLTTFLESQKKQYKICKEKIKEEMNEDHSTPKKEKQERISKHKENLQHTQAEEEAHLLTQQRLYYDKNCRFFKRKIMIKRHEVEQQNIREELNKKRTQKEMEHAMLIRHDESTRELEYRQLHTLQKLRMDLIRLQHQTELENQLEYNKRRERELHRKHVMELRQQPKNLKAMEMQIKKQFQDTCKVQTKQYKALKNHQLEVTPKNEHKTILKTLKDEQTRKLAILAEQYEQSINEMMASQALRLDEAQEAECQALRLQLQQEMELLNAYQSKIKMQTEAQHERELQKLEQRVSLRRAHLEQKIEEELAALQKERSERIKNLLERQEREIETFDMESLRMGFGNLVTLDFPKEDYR

The remaining signal of O=c1[nH]c2ccccc2n1C1CCN(Cc2ccc(-c3[nH]c4cc5ncnc5cc4nc3-c3ccccc3)cc2)CC1 is reported as 111% (cell-free assay; 0.5 µM).
The remaining binding of COc1ncccc1-c1cnn2ccc(N3CCN(C(=O)OC(C)C)CC3)nc12 is reported as 75% (binding, competition with immobilised ligand; 1 µM).
N#CC1(c2ccccn2)CCN(Cc2cc(C(=O)O)c(=O)n3ccccc23)CC1 has a remaining binding of 78% (cell-free assay, competition with immobilised ligand; 1 µM).
Cn1cc(-c2cccc(N3CCc4c(sc5c4CC(C)(C)C5)C3=O)c2CO)cc(Nc2ccncn2)c1=O gave an inhibition of 1% (enzyme activity, inhibitor; 1 µM).
The remaining binding of Cc1nn(C)cc1-c1nc2c(N3CCN(Cc4ccc(Cl)cc4)CC3)c(Cl)cnc2[nH]1 is reported as 87% (binding, competition with immobilised ligand; 1 µM).
Nc1ncc(-c2nc(N3CCOCC3)nc(N3CCOCC3)n2)c(C(F)F)n1 has a remaining binding of 70% (binding, competition with immobilised ligand; 10 µM).
Cn1cncc1[C@](O)(COc1ccc(C#N)cc1-c1ccc(OC(F)(F)F)cc1)c1ccc(C#N)cc1 has a remaining binding of 87% (cell-free assay, competition with immobilised ligand; 1 µM).
The inhibition of Cn1cc(-c2cc(F)cc(N3CCn4c(cc5c4CCCC5)C3=O)c2CO)cc(Nc2ccc(N3CCN(C4COC4)CC3)cn2)c1=O is reported as -6% (enzyme activity, inhibitor; 0.1 µM).
CC(C)(C)c1cc(C=C(C#N)C#N)cc(Br)c1O has a remaining activity of 122% (enzyme activity, inhibitor; 0.5 µM).
